Reference: ChEMBL document CHEMBL1240350, “In vitro activity of CEM-101 against Streptococcus pneumoniae and Streptococcus pyogenes with defined macrolide resistance mechanisms” (Antimicrob Agents Chemother, 2010)
≈ marks a conversion by molar mass, not a printed value.

Tests used:
Streptococcus pneumoniae [1] = assay: Antibacterial activity against macrolide-susceptible Streptococcus pneumoniae after overnight incubation by agar dilution method; type: functional
Procedure, shortened: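 Agar dilution MICs on Mueller-Hinton agar with 5% sheep blood. Inoculum 10^4 CFU/spot, incubated overnight at 35°C in ambient air. Clinical S. pneumoniae or group A streptococcal isolates; resistance genotypes (erm(B), erm(A), mef(A)/mef(E)) were assigned by PCR. S. pneumoniae ATCC 49619 served as QC strain in each run. Range, MIC50 and MIC90 reported per phenotype group.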

Streptococcus pyogenes [2] = assay: Antibacterial activity against macrolide-resistant Streptococcus pyogenes 2094 harboring erm(A) gene after 5 passages following overnight incubation by agar dilution method
Streptococcus pneumoniae [3] = assay: Antibacterial activity against macrolide-resistant Streptococcus pneumoniae 1635 harboring erm(A) gene after 14 passages following overnight incubation by agar dilution method; type: functional
Streptococcus pneumoniae [4] = assay: Antibacterial activity against macrolide-susceptible Streptococcus pneumoniae 7127 harboring S20N mutation in L4 ribosomal protein and A105V mutation in L22 ribosomal protein after 16 passages and 10 compound-free subculturing by retest method; type: functional
Streptococcus pneumoniae [5] = assay: Antibacterial activity against macrolide-susceptible Streptococcus pneumoniae 7127 harboring S20N mutation in L4 ribosomal protein and A105V mutation in L22 ribosomal protein after overnight incubation by agar dilution method; type: functional
Streptococcus pneumoniae [6] = assay: Antibacterial activity against macrolide-susceptible Streptococcus pneumoniae 1077 after 49 passages and 10 compound-free subculturing by retest method; type: functional
Streptococcus pneumoniae [7] = assay: Antibacterial activity against macrolide-resistant Streptococcus pneumoniae 3665 harboring mef(A) gene after 50 passages following overnight incubation by agar dilution method; type: functional
Streptococcus pneumoniae [8] = assay: Antibacterial activity against macrolide-resistant Streptococcus pneumoniae 3009 harboring mutation in 23S rRNA after 20 passages and 10 compound-free subculturing by retest method; type: functional
Streptococcus pyogenes [9] = assay: Antibacterial activity against macrolide-resistant Streptococcus pyogenes 237 harboring mutation in L4 ribosomal protein after 43 passages and 10 compound-free subculturing by retest method
Streptococcus pneumoniae [10] = assay: Antibacterial activity against penicillin-susceptible Streptococcus pneumoniae after overnight incubation by agar dilution method; type: functional
Procedure, shortened: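 Agar dilution on Mueller-Hinton agar supplemented with 5% sheep blood. Inoculum 10^4 CFU/spot, incubated overnight at 35°C in ambient air. Test strains were clinical pneumococcal isolates. S. pneumoniae ATCC 49619 was included as the quality control strain in each run. MIC range, MIC50 and MIC90 were reported for each susceptibility category.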

Streptococcus pneumoniae [11] = assay: Antibacterial activity against macrolide-susceptible Streptococcus pneumoniae 7127 harboring S20N mutation in L4 ribosomal protein and A105V mutation in L22 ribosomal protein after 29 passages following overnight incubation by agar dilution method; type: functional
Streptococcus pneumoniae [12] = assay: Antibacterial activity against macrolide-resistant Streptococcus pneumoniae 1076 harboring erm(B) and mef(A) gene after 18 passages and 10 compound-free subculturing by retest method; type: functional
Procedure, shortened: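 Multistep selection by daily serial passage in subinhibitory drug concentrations. Medium was cation-adjusted Mueller-Hinton broth plus 5% lysed horse blood. Each day the next inoculum came from the tube 1–2 dilutions below the MIC whose turbidity matched the growth control, for up to 50 days. Clone MICs by CLSI macrodilution; identity to the parent confirmed by SmaI PFGE.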

Streptococcus pneumoniae [13] = assay: Antibacterial activity against macrolide-susceptible Streptococcus pneumoniae 7127 harboring S20N mutation in L4 ribosomal protein and A105V mutation in L22 ribosomal protein after 15 passages following overnight incubation by agar dilution method; type: functional
Streptococcus pneumoniae [14] = assay: Antibacterial activity against macrolide-resistant Streptococcus pneumoniae 3009 harboring mutation in 23S rRNA after 25 passages following overnight incubation by agar dilution method; type: functional
Streptococcus pyogenes [15] = assay: Antibacterial activity against macrolide-resistant Streptococcus pyogenes 2094 harboring erm(A) gene after 6 passages following overnight incubation by agar dilution method
Streptococcus pneumoniae [16] = assay: Antibacterial activity against macrolide-resistant Streptococcus pneumoniae 3665 harboring mef(A) gene after 26 passages following overnight incubation by agar dilution method; type: functional
Streptococcus pneumoniae [17] = assay: Antibacterial activity against macrolide-resistant Streptococcus pneumoniae 2686 harboring mutation in L4 ribosomal protein after 14 passages following overnight incubation by agar dilution method; type: functional
Streptococcus pneumoniae [18] = assay: Antibacterial activity against Streptococcus pneumoniae harboring erm(B) gene after overnight incubation by agar dilution method; type: functional
Procedure, shortened: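 Clinical isolates collected 1998–2008, with macrolide-resistance genes confirmed by PCR. MICs by agar dilution on Mueller-Hinton agar with 5% sheep blood. Inoculum 10^4 CFU/spot, incubated overnight at 35°C in ambient air. S. pneumoniae ATCC 49619 was the quality-control strain in every run.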

Streptococcus pneumoniae [19] = assay: Antibacterial activity against macrolide-susceptible Streptococcus pneumoniae 1077 after 50 passages following overnight incubation by agar dilution method; type: functional
Streptococcus pneumoniae [20] = assay: Antibacterial activity against macrolide-resistant Streptococcus pneumoniae 1635 harboring erm(A) gene after 49 passages following overnight incubation by agar dilution method; type: functional

`CC[C@H]1OC(=O)[C@H](C)[C@@H](O[C@H]2C[C@@](C)(OC)[C@@H](O)[C@H](C)O2)[C@H](C)[C@@H](O[C@@H]2O[C@H](C)C[C@H](N(C)C)[C@H]2O)[C@](C)(O)C[C@@H](C)CN(C)[C@H](C)[C@@H](O)[C@]1(C)O` [AZITHROMYCIN] showed an MIC50 (Streptococcus pneumoniae [1]) of 0.125 µg/mL (≈ 0.167 µM), an MIC (Streptococcus pyogenes [2]) of over 64 µg/mL and an MIC (Streptococcus pneumoniae [3]) of over 64 µg/mL. It also gave an MIC (Streptococcus pneumoniae [4]) of 0.06 µg/mL (≈ 0.0801 µM), an MIC (Streptococcus pneumoniae [5]) of 0.06 µg/mL (≈ 0.0801 µM) and an MIC (Streptococcus pneumoniae [6]) of over 64 µg/mL. For the same compound, the MIC (Streptococcus pneumoniae [7]) was 16 µg/mL (≈ 21.4 µM), the MIC (Streptococcus pneumoniae [8]) was over 64 µg/mL and the MIC (Streptococcus pyogenes [9]) was 8 µg/mL (≈ 10.7 µM). It also gave an MIC50 (Streptococcus pneumoniae [10]) of 4 µg/mL (≈ 5.34 µM), an MIC90 (Streptococcus pneumoniae [10]) of over 64 µg/mL and an MIC (Streptococcus pneumoniae [11]) of 0.5 µg/mL (≈ 0.668 µM). The MIC (Streptococcus pneumoniae [12]) was over 64 µg/mL.
With `CC[C@H]1OC(=O)[C@H](C)[C@@H](O[C@H]2C[C@@](C)(OC)[C@@H](O)[C@H](C)O2)[C@H](C)[C@@H](O[C@@H]2O[C@H](C)C[C@H](N(C)C)[C@H]2O)[C@](C)(OC)C[C@@H](C)C(=O)[C@H](C)[C@@H](O)[C@]1(C)O` [CLARITHROMYCIN] the MIC (Streptococcus pneumoniae [13]) was 16 µg/mL (≈ 21.4 µM), the MIC50 (Streptococcus pneumoniae [1]) was 0.03 µg/mL (≈ 0.0401 µM) and the MIC90 (Streptococcus pneumoniae [1]) was 0.06 µg/mL (≈ 0.0802 µM). For the same compound, the MIC (Streptococcus pneumoniae [14]) was over 64 µg/mL, the MIC (Streptococcus pneumoniae [4]) was 0.125 µg/mL (≈ 0.167 µM) and the MIC (Streptococcus pneumoniae [5]) was 0.03 µg/mL (≈ 0.0401 µM). The MIC (Streptococcus pyogenes [15]) was over 64 µg/mL, the MIC (Streptococcus pneumoniae [16]) was 16 µg/mL (≈ 21.4 µM) and the MIC (Streptococcus pneumoniae [6]) was over 64 µg/mL. For the same compound, the MIC (Streptococcus pneumoniae [17]) was over 64 µg/mL, the MIC50 (Streptococcus pneumoniae [18]) was over 64 µg/mL and the MIC (Streptococcus pneumoniae [19]) was 8 ng/mL (≈ 0.0107 µM). It also gave an MIC (Streptococcus pneumoniae [20]) of over 64 µg/mL, an MIC (Streptococcus pneumoniae [8]) of over 64 µg/mL and an MIC (Streptococcus pyogenes [9]) of 0.5 µg/mL (≈ 0.668 µM). It also gave an MIC50 (Streptococcus pneumoniae [10]) of 1 µg/mL (≈ 1.34 µM), an MIC90 (Streptococcus pneumoniae [10]) of over 64 µg/mL and an MIC (Streptococcus pneumoniae [12]) of over 64 µg/mL.
